Assay results from ChEMBL document CHEMBL3525945, “Metabolic switching of BILR 355 in the presence of ritonavir. II. Uncovering novel contributions by gut bacteria and aldehyde oxidase” (Drug Metab Dispos, 2012).
One block for each molecule: values may come before it.

How the values were obtained:
[1] = Drug level in human liver S9 fraction treated with BILR402 at 10 uM by LC-MS/MS analysis in presence of NADPH; type: ADME, subcellular; conditions: s9, 10 µM
Summary of the method: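 BILR 402 (10 μM final) was incubated with human liver S9 or cytosol (1 mg/mL protein) in 0.05 M potassium phosphate pH 7.4 at 37 °C. Runs were done with or without 2.5 mM NADPH. Samples at 10, 20, 30 and 60 min were quenched in nevirapine/acetonitrile, filtered and analysed by LC-MS/MS; duplicate.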

[2] = Drug metabolism in human liver S9 fraction assessed as BILR402 metabolite formation at 5 uM by LC-MS/MS analysis; type: ADME, subcellular; conditions: s9, 5 µM
Summary of the method: (§1)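 Pooled human liver microsomes, cytosol or S9 (1 mg/mL) were incubated with BILR 355 (5 μM final) in 0.05 M potassium phosphate pH 7.4 at 37 °C for 60 min. Microsomes and S9 received 2.5 mM NADPH.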

Cytochrome P450 3A4 [3] = molecular target: T1, Cytochrome P450 3A4 (Homo sapiens, UniProt P08684); experiment: Activity at recombinant CYP3A4 (unknown origin) expressed in baculovirus-infected insect cells treated with 1 uM BILR402 assessed as enzyme-mediated compound formation after 4 mins by LC-MS/MS analysis in presence of NADPH; type: ADME
T1 sequence (P08684 whole entry): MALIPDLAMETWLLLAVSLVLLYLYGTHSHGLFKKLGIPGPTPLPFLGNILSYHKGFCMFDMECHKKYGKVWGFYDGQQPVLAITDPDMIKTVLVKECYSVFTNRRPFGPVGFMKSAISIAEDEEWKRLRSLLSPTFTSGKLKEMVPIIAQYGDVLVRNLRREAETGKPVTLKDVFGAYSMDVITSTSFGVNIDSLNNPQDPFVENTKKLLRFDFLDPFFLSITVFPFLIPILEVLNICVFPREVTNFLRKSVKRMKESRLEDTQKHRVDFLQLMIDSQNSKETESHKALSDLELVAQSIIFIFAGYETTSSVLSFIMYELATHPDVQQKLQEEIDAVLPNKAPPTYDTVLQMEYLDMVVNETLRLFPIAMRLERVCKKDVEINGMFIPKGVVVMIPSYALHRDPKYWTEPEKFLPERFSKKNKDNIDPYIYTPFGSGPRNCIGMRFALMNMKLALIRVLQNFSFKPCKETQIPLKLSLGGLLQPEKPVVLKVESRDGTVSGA
Summary of the method: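 rCYP3A4 (5 pmol/mL) incubated with BILR 402 at 1 or 10 μM in 0.1 M potassium phosphate/5 mM MgCl2, pH 7.4, with NADPH at 37 °C. Remaining BILR 402 and BILR 355 formed were read at 4 min by LC-MS/MS against a labelled internal standard.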

Liver microsome [4] = experiment: Drug level in human liver microsomes treated with BILR402 at 1 uM by LC-MS/MS analysis in presence of CYP2C19 inhibitor ticlopidine; type: ADME
Summary of the method: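 BILR 402 (1 μM) was incubated with human liver microsomes (0.05 mg/mL) for 30 min with NADPH, with or without ticlopidine 20 μM final as CYP2C19 inhibitor. BILR 402 depletion and BILR 355 formation were measured by LC-MS/MS.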

Cytochrome P450 3A4 [5] = molecular target: T1, Cytochrome P450 3A4; experiment: Activity at recombinant CYP3A4 (unknown origin) expressed in baculovirus-infected insect cells treated with 10 uM BILR402 assessed as enzyme-mediated compound formation at 10 uM after 4 mins by LC-MS/MS analysis in presence of NADPH
[6] = Drug excretion in mouse feces assessed as metabolite level; type: ADME, tissue-based
[7] = Drug excretion in rat feces assessed as unchanged drug level; type: ADME, tissue-based; conditions: read-out: Drug excretion
[8] = Drug excretion in rat feces assessed as metabolite level; type: ADME, tissue-based
[9] = Drug excretion in mouse feces assessed as unchanged drug level; type: ADME, tissue-based; conditions: read-out: Drug excretion
Liver microsome [10] = experiment: Drug metabolism in human liver microsomes assessed as BILR402 metabolite formation at 5 uM by LC-MS/MS analysis; type: ADME; summary of the method: as §1
Liver cytosol [11] = experiment: Drug metabolism in human liver cytosol assessed as BILR516 disproportionate human metabolite formation at 5 uM after 60 mins by LC-MS/MS analysis; type: ADME, tissue-based; conditions: 1 h; summary of the method: as §1
Liver microsome [12] = experiment: Drug metabolism in human liver microsomes assessed as BILR516 disproportionate human metabolite formation at 5 uM after 60 mins by LC-MS/MS analysis; type: ADME; conditions: 1 h; summary of the method: as §1
Liver cytosol [13] = experiment: Drug metabolism in human liver cytosol assessed as BILR402 metabolite formation at 5 uM by LC-MS/MS analysis; type: ADME, tissue-based; summary of the method: as §1
[14] = Drug metabolism in human liver S9 fraction assessed as BILR516 disproportionate human metabolite formation at 5 uM after 60 mins by LC-MS/MS analysis; type: ADME, subcellular; conditions: s9, 1 h; summary of the method: as §1
[15] = Drug excretion in dog feces assessed as metabolite level; type: ADME, tissue-based, Canis lupus familiaris
[16] = Drug excretion in dog feces assessed as unchanged drug level; type: ADME, tissue-based, Canis lupus familiaris; conditions: read-out: Drug excretion
[17] = substrate: CCN1c2ncc(CCOc3ccnc4ccccc34)cc2C(=O)N(C)c2cccnc21; experiment: Drug metabolism in human liver cytosol assessed as aldehyde-oxidase-mediated BILR516 metabolite formation after 10 mins by Eadie-Hofstee plot analysis; type: ADME, tissue-based
Summary of the method: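 Human liver cytosol (0.1 mg/mL) was incubated with BILR 402 at 12 concentrations, 0.061–125 μM, for 10 min at 37 °C in 0.05 M potassium phosphate pH 7.4 without NADPH, within the linear range for protein and time. […] Apparent Km and Vmax were derived from the kinetic data.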

Drug metabolism [1]: metabolite_detected
Molecule: CCN1c2ncc(CCOc3cc(=O)[nH]c4ccccc34)cc2C(=O)N(C)c2cccnc21

Drug metabolism [2]: metabolite_not_detected
Drug metabolism (Cytochrome P450 3A4 [3]): 0.15 µM
Drug metabolism (Liver microsome [4]): metabolite_detected
Drug metabolism (Cytochrome P450 3A4 [5]): 0.9 µM
Drug excretion [6]: 72.5%
dose excreted [7]: 0%
Drug excretion [8]: 72.5%
dose excreted [9]: 0%
Drug metabolism (Liver microsome [10]): metabolite_not_detected
Drug metabolism (Liver cytosol [11]): metabolite_not_detected
Drug metabolism (Liver microsome [12]): metabolite_not_detected
Drug metabolism (Liver cytosol [13]): metabolite_not_detected
Drug metabolism [14]: metabolite_not_detected
Drug excretion [15]: 72.5%
dose excreted [16]: 0%
Molecule: CCN1c2ncc(CCOc3cc[n+]([O-])c4ccccc34)cc2C(=O)N(C)c2cccnc21 [BILR 355]

B1: Aldehyde oxidase (Homo sapiens) (protein)
chain: MDRASELLFYVNGRKVIEKNVDPETMLLPYLRKKLRLTGTKYGCGGGGCGACTVMISRYNPITKRIRHHPANACLIPICSLYGAAVTTVEGIGSTHTRIHPVQERIAKCHGTQCGFCTPGMVMSIYTLLRNHPEPTLDQLTDALGGNLCRCTGYRPIIDACKTFCKTSGCCQSKENGVCCLDQGINGLPEFEEGSKTSPKLFAEEEFLPLDPTQELIFPPELMIMAEKQSQRTRVFGSERMMWFSPVTLKELLEFKFKYPQAPVIMGNTSVGPEVKFKGVFHPVIISPDRIEELSVVNHAYNGLTLGAGLSLAQVKDILADVVQKLPEEKTQMYHALLKHLGTLAGSQIRNMASLGGHIISRHPDSDLNPILAVGNCTLNLLSKEGKRQIPLNEQFLSKCPNADLKPQEILVSVNIPYSRKWEFVSAFRQAQRQENALAIVNSGMRVFFGEGDGIIRELCISYGGVGPATICAKNSCQKLIGRHWNEQMLDIACRLILNEVSLLGSAPGGKVEFKRTLIISFLFKFYLEVSQILKKMDPVHYPSLADKYESALEDLHSKHHCSTLKYQNIGPKQHPEDPIGHPIMHLSGVKHATGEAIYCDDMPLVDQELFLTFVTSSRAHAKIVSIDLSEALSMPGVVDIMTAEHLSDVNSFCFFTEAEKFLATDKVFCVGQLVCAVLADSEVQAKRAAKRVKIVYQDLEPLILTIEESIQHNSSFKPERKLEYGNVDEAFKVVDQILEGEIHMGGQEHFYMETQSMLVVPKGEDQEMDVYVSTQFPKYIQDIVASTLKLPANKVMCHVRRVGGAFGGKVLKTGIIAAVTAFAANKHGRAVRCVLERGEDMLITGGRHPYLGKYKAGFMNDGRILALDMEHYSNAGASLDESLFVIEMGLLKMDNAYKFPNLRCRGWACRTNLPSNTAFRGFGFPQAALITESCITEVAAKCGLSPEKVRIINMYKEIDQTPYKQEINAKNLIQCWRECMAMSSYSLRKVAVEKFNAENYWKKKGLAMVPLKFPVGLGSRAAGQAAALVHIYLDGSVLVTHGGIEMGQGVHTKMIQVVSRELRMPMSNVHLRGTSTETVPNANISGGSVVADLNGLAVKDACQTLLKRLEPIISKNPKGTWKDWAQTAFDESINLSAVGYFRGYESDMNWEKGEGQPFEYFVYGAACSEVEIDCLTGDHKNIRTDIVMDVGCSINPAIDIGQIEGAFIQGMGLYTIEELNYSPQGILHTRGPDQYKIPAICDMPTELHIALLPPSQNSNTLYSSKGLGESGVFLGCSVFFAIHDAVSAARQERGLHGPLTLNSPLTPEKIRMACEDKFTKMIPRDEPGSYVPWNVPI
Km [17]: 0.772 µM
Vmax [17]: 0.000337 µmol/min
